# Source: PubChem
# Jurkat NFkB inh: inhibitors of induced NF-kB luciferase reporter, primary screen, TCR NF-kB activation inhibitor project, cell-based, luminescence, uHTS. AID 435003, 2010. 330,000 tested, 0.53% active. inhibition, % at 4 µM. Jurkat, PMA/ionomycin-induced NF-kB luciferase reporter; in the data active means inhibition above about 50%
# CHOP inh: inhibitors of CHOP promoter induction, primary screen, cell-based, unfolded protein response, luciferase reporter; CHO-K1 CHOP-promoter luciferase, tunicamycin-induced, 15-18 h; inhibition, % at 10 µM; 220,000 tested, 3.8% active; AID 2732, 2010;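 active means compounds that reduced the stress-induced luciferase reporter signal by more than about 70% of percent inhibition, limit read from the data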;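 further: 0% = tunicamycin plus vehicle and 100% = wells without tunicamycin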
# CHOP UPR activ: activators of apoptotic CHOP UPR arm, primary screen, cell-based, CHO-CHOP luciferase reporter, luminescence, uHTS | UPR activation; percent of tunicamycin response over DMSO baseline | activation, % at 10 µM | 330,000 tested, 0.34% active;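 active means at 10 µM dose, activation of 40% or more, normalized to positive control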;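 further: 100% = tunicamycin at 10 µg/mL and 0% = DMSO alone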
#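 Test system: CHO CHOP reporter cells. Input: 500 CHO-CHOP cells per well. Medium: F12 with 10% FBS. Technique: luciferase luminescence. Measure: percent activation relative to tunicamycin control. Dosing: 10 µM compound, 0.5% DMSO. Timing: 16-18 h cell attachment, then 6 h compound exposure, 37 °C.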
# 697 NFkB inh: inhibitors of PMA/ionomycin-induced NF-kB reporter, 697 cells, primary screen, B-cell NF-kB inhibitor project, cell-based, luminescence, uHTS. 697 B-cell NF-kB luciferase reporter, 16 h. inhibition, % at 4 µM. 330,000 tested, 0.33% active; in the data active means inhibition above about 35%
# XBP1 UPR activ: activators of adaptive XBP1 UPR arm, primary screen, cell-based, CHO-XBP1 luciferase reporter, luminescence, uHTS; IRE1-XBP1 UPR activation; percent of tunicamycin response, DMSO as zero; activation, % at 20 µM; 330,000 tested, 0.33% active; AID 463104, 2010;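 active means versus positive control, 20 µM dose yields 30% or more activation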;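 further: 100% = tunicamycin at 10 µg/mL and 0% = DMSO only wells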
#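 Test system: CHO-XBP1 luciferase reporter cells | Buffer or medium: Serum-containing F12 medium, 10% FBS | Schedule: 6 h compound exposure at 37 °C, 5% CO2 | Detection: Steady-Glo luciferase glow luminescence, 10 min after reagent addition | Read-out basis: Activation, % of tunicamycin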
# CHOP confirm: retest of CHOP induction inhibitors, confirmation, cell-based; shares compounds with CHOP inh; CHO-CHOP promoter luciferase reporter, tunicamycin-induced, luminescence; inhibition, % at 10 µM; 2,100 tested, 45% active;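 active means mean of three repeat readings of reporter signal inhibition above a set limit, cut at about 70% in these data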;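 further: 0% = tunicamycin plus vehicle and 100% = wells lacking tunicamycin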
# * hit, by the source's call; nt = not tested or not shown. This is one part of a sample in which hits are shown more often than they occur.
SMILES,Jurkat NFkB inh,CHOP inh,CHOP UPR activ,697 NFkB inh,XBP1 UPR activ,CHOP confirm
C(=C\c1ccccc1)/CSc1nnc(-c2ccncc2)n1Cc1ccco1,2,28,-3,5,-3,nt
CN1CCc2c(sc(/N=C/c3cc(C(C)(C)C)ccc3O)c2C#N)C1,-1,18,5,8,-2,nt
CCCN1Cc2cccc(C(=O)Nc3ccc4c(c3)OCO4)c2C1=O,-5,4,1,-15,6,nt
Cc1ccc(NC(=O)CCC(=O)OCCCC(F)(F)C(F)(F)F)cc1,-11,22,-3,0,2,nt
Nc1ccc(-c2nnnn2-c2ccc(N)cc2)cc1,2,nt,1,-5,-3,nt
O=C(Nc1ccsc1C(=O)NC1CC1)c1ccccc1,4,19,2,-1,2,nt
NC(=O)CC(NC(=O)Cc1cccc2ccccc12)c1ccc(NCCc2ccc(F)cc2)c([N+](=O)[O-])c1 (configuration not stated),-10,59,0,2,0,nt
CCCN(CCC)C(=O)CSc1nc2ccccc2c(=O)n1C1CCCC1,10,97*,-2,3,-4,4
COc1cc(C)ccc1OCc1cc(C(=O)N2CCN(C3CCCCC3)CC2)no1,-55,nt,4,-94,-2,nt
O=C(c1cc(-c2ccccc2O)on1)N1CCc2ccccc2C1,-6,106*,2,-1,-2,2
Cc1ccccc1OCC(=O)NNC(=O)c1ccc(-c2ccccc2)cc1,12,105*,-1,3,-5,19
Cc1ccc2cc(/C=N/NC(=O)c3ccc(F)cc3)c(Cl)nc2c1,7,-51,0,19,1,nt
COc1ccccc1NC(CC(=O)c1ccccc1)C(=O)OCC(=O)c1ccc(C)cc1 (configuration not stated),-117,12,3,-149,-2,nt
O=[N+]([O-])c1ccc(NC(=S)NCCc2ccc(Cl)cc2)cc1,20,105*,-1,-4,-8,94*
Cc1ccc2[nH]c(=O)c(C3C(C#N)=C(N)Oc4c3ccc3cccnc43)cc2c1 (configuration not stated),-15,97*,0,-15,2,28
O=C(COc1ccccc1)NCC(=O)N1CCCC1,-16,nt,-1,-5,-5,nt
Cc1ccc(-c2cc(-c3ccccc3C)[nH]n2)c(O)c1,-114,102*,9,-105,4,9
NNC(=O)CSc1cccc2cccnc12,12,23,1,-36,0,nt
CC(C)(C)c1ccc(O)c(O)c1,8,nt,1,19,-1,nt
Cc1cccc(OCC(=O)N/N=C\C=C\c2ccc3c(c2)OCO3)c1C,-27,98*,-2,-40,0,95*
CCCC(=O)OC/C(O)=C(\C#N)c1nc2ccccc2[nH]1,5,5,-2,16,-2,nt
Cc1nc(Nc2nc(CSc3nc4ccccc4[nH]3)cc(=O)[nH]2)nc2ccccc12,15,99*,2,-5,6,87*
CCOC(=O)c1ccc(NC(=O)CCc2nc(-c3cccc(C)c3)no2)cc1,-8,98*,-1,3,2,45
O=C(CCN1C(=O)/C(=C/c2ccccc2)SC1=S)Nc1ccccn1,5,nt,1,3,-3,nt
Cc1ccc(C2C=NN(c3ccccc3)C2=O)cc1 (configuration not stated),-36,-1,4,-65,7,nt
SMILES,Jurkat NFkB inh,CHOP inh,CHOP UPR activ,697 NFkB inh,XBP1 UPR activ,CHOP confirm
COc1cc(OC)c(OC)cc1/C=N/Nc1ncnc2c1[nH]c1ccccc12,36,104*,-1,-73,11,72*
CC1(c2ccccc2)CC(C)(C)N2C(=O)/C(=C3\SC(=S)NC3=O)c3cccc1c32 (configuration not stated),nt,97*,nt,nt,nt,82*
Cc1cccc(/C=N\NC(=O)c2ccc(Cl)cc2)c1O,-13,98*,7,-186,2,17
COc1ccc(S(=O)(=O)N2CCCCC2)cc1NC(=O)CCCOc1ccc(C)cc1,-1,nt,1,1,-2,nt
CCN(CC)C(=O)C1CCCN(Cc2ccc3c(c2)OCO3)C1 (configuration not stated),-3,31,-2,14,-1,nt
COc1ccc(C(C[N+](=O)[O-])C2(c3ccc(OC)c(OC)c3)C(=O)c3ccccc3C2=O)cc1 (configuration not stated),nt,104*,nt,nt,nt,-165
CCN(CC)S(=O)(=O)c1cccc(NC(=O)Nc2cccc(C(F)(F)F)c2)c1,16,100*,10,-40,8,124*
O=C1/C(=C\c2ccncc2)CCc2ccccc21,3,nt,1,-15,0,nt
CCc1cccc(C)c1NC(=O)CSc1nc(-c2ccccc2F)nc2nc[nH]c12,-24,108*,-2,4,0,56
Nc1ccc2oc(-c3ccc4nc[nH]c4c3)nc2c1,-80,31,-1,-158,-1,nt
CC(C)C[C@H](NC(=O)N1CCn2c1nc1ccccc12)C(=O)NCc1ccc2c(c1)OCO2,7,nt,-1,15,-2,nt
Cc1cccc(N2CCN(C(=O)CS(=O)(=O)Cc3nc(-c4ccccc4F)oc3C)CC2C)c1 (configuration not stated),9,98*,0,-19,-3,80*
CCc1c(C)sc(NC(=O)CSc2nc3c(c(C(F)(F)F)n2)CCc2ccccc2-3)c1C#N,9,97*,1,3,5,72*
Cc1nc(SCC(=O)NNC(=O)c2ccc(F)cc2)c2ccccc2n1,-3,nt,0,16,-3,nt
CCOC(=O)C1=C(C)N(C)C(=O)NC1c1cccc2ccccc12 (configuration not stated),-7,nt,6,-21,-3,nt
CC1CCCC(NC(=O)COC(=O)/C=C/c2ccc3c(c2)OCO3)C1C (configuration not stated),-2,98*,1,-5,-1,96*
COc1ccc(C)cc1N1C(=N)/C(=C2/Nc3ccccc3S2)C(c2ccccc2)C1=O (configuration not stated),nt,98*,nt,nt,nt,-15
Cc1ccc(C)c(OCC(=O)Nc2ccc(S(=O)(=O)Nc3ncccn3)cc2)c1,-11,nt,-2,-8,-8,nt
CC(=O)c1cccc(NC(=O)Cn2cnc(S(=O)(=O)N3CCOCC3)c2)c1,-6,nt,0,-16,-5,nt
CC1CCCN(S(=O)(=O)c2ccc(C(=O)Nc3nnc(-c4ccccc4Cl)o3)cc2)C1 (configuration not stated),11,98*,3,-56,5,34
